Data on 23 molecules can be found in ChEMBL document CHEMBL1131043, “Nucleosides and nucleotides. 175. Structural requirements of the sugar moiety for the antitumor activities of new nucleoside antimetabolites, 1-(3-C-ethynyl-beta-D-ribo-pentofuranosyl)cytosine and -uracil1” (J Med Chem, 1998).

Test [1] has as its system L1210. Kind of test: Concentration required to inhibit 50% of murine leukemia L1210 cell growth was measured(in vitro) using MTT assay. Type of test: functional, cell-based, Mus musculus. A digest of the protocol:
(§1)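 Cells seeded at 2 × 10³/well, cultured with or without test nucleoside for 72 h, then 4 h further with MTT. Formazan dissolved in DMSO, OD read at 540 nm. % inhibition = [1 − OD sample/OD control] × 100; IC50 taken as concentration giving 50% growth inhibition. S-180 cytotoxicity run by the same method.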

The subject of test [2] is Sarcoma-180. Kind of test: Phosphorylation by uridine/cytidine kinase(UCK) from mouse sarcoma -180 ascites cells was measured. The format is functional. The method in brief: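 UCK partially purified from mouse Sarcoma-180 ascites cells (ammonium sulfate 30–50%, Sephacryl S-200, hydroxyapatite, DEAE-Sepharose). Reaction: 50 mM Tris-HCl pH 8.0, 10 mM ATP, 10 mM NaF, 5 mM MgCl2, 1 mg/mL BSA, 0.6 mM nucleoside, 37 °C, 15 min (Cyd, Urd) or 60 min (others), stopped by boiling. Tritiated nucleosides: 5'-monophosphate on PEI-cellulose TLC counted; unlabeled: substrate consumption by C18 HPLC at 270 nm. Duplicate means.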

Test [3] deals with Sarcoma-180. Kind of test: Cytotoxicity against sarcoma -180 cells was measured by […]. The format is functional, cell-based. Conditions: Mus musculus. The method in brief:
as §1

The subject of test [4] is KB. Kind of test: Concentration required to inhibit 50% of human epidermoid KB cell growth was measured(in vitro) using MTT assay. The format is functional, cell-based. The method in brief:
as §1

For test [5], the system named is KB. Kind of test: The concentration required to inhibit 50% of human epidermoid KB cell growth was measured(in vitro) using MTT assay. Type of test: functional, cell-based. The method in brief: as §1
In general terms: Tetrazolium dyes change colour on reduction, which living cells bring about.

SMILES strings stand for the structures.

For `C=C[C@@]1(O)[C@@H](CO)O[C@@H](n2ccc(=O)[nH]c2=O)[C@@H]1O`, the IC50 (usually the concentration that gives 50% inhibition) was 148 µM in test [1] (Mus musculus, L1210); more than 30 µM in test [3]; 51.8 µM in test [4] (Homo sapiens, KB). In test [2], this molecule gave a Phosphorylating activity of 9.3 pmol/min/assay.
The matching figures for `CC#C[C@@]1(O)[C@@H](CO)O[C@@H](n2ccc(N)nc2=O)[C@@H]1O`: 24.5 µM, 13.9 µM, 14.6 µM and 160 pmol/min/assay.
Consider `CCC[C@@]1(O)[C@@H](CO)O[C@@H](n2ccc(=O)[nH]c2=O)[C@@H]1O`, for which the half-inhibitory concentration (IC50) in test [1] (Mus musculus, L1210) was more than 350 µM; in test [4] (Homo sapiens, KB), more than 350 µM.
For `CCC#C[C@@]1(O)[C@@H](CO)O[C@@H](n2ccc(=O)[nH]c2=O)[C@@H]1O`, the IC50 in test [1] (Mus musculus, L1210) turned out to be 338 µM; in test [4] (Homo sapiens, KB) it was 226 µM.
In the case of `CCC#C[C@@]1(O)[C@@H](CO)O[C@@H](n2ccc(N)nc2=O)[C@@H]1O`, the IC50 is 129 µM in test [1] (Mus musculus, L1210); more than 30 µM in test [3]; 108 µM in test [4] (Homo sapiens, KB). Further, in test [2], the Phosphorylating activity was 0 pmol/min/assay.
As to `C#C[C@@H]1[C@@H](O)[C@H](n2ccc(N)nc2=O)O[C@@H]1CO`, the IC50 in test [1] (Mus musculus, L1210) was more than 350 µM; in test [3], more than 30 µM; in test [4] (Homo sapiens, KB), more than 350 µM. The molecule further displayed a Phosphorylating activity in test [2] of 6.9 pmol/min/assay.
Consider `C#C[C@]1(O)[C@@H](CO)O[C@@H](n2ccc(=O)[nH]c2=O)[C@@H]1O`, for which the 50% inhibitory concentration (IC50) was more than 350 µM in test [1] (l1210), 0.013 µM in test [3] and more than 350 µM in test [4] (kb). Further, in test [2], the Phosphorylating activity came out at 141 pmol/min/assay.
As for `C#C[C@]1(O)[C@@H](CO)O[C@@H](n2ccc(N)nc2=O)[C@@H]1O`, the concentration for half-maximal inhibition (IC50) in test [1] (l1210) and in test [4] (kb) was more than 350 µM each time.
Turning to `O=c1ccn([C@@H]2O[C@H](CO)[C@](O)(C3CC3)[C@H]2O)c(=O)[nH]1`, the IC50 in test [1] (Mus musculus, L1210) is more than 350 µM; in test [4] (Homo sapiens, KB), more than 350 µM.
`C#CC[C@@]1(O)[C@@H](CO)O[C@@H](n2ccc(=O)[nH]c2=O)[C@@H]1O`: the IC50 in test [1] (Mus musculus, L1210) is more than 350 µM; in test [5], more than 350 µM.
Consider `C#C[C@H]1[C@@H](O)[C@H](n2ccc(=O)[nH]c2=O)O[C@@H]1CO`, for which the IC50 in test [1] (Mus musculus, L1210) was more than 350 µM; in test [4] (Homo sapiens, KB), more than 350 µM.
With `C#C[C@@H]1[C@@H](O)[C@H](n2ccc(=O)[nH]c2=O)O[C@@H]1CO`, the IC50 in test [1] (Mus musculus, L1210) is more than 350 µM; in test [4] (Homo sapiens, KB), more than 350 µM.
As for `C#CC[C@]1(O)[C@@H](CO)O[C@@H](n2ccc(N)nc2=O)[C@@H]1O`, the IC50 in test [1] (Mus musculus, L1210) is more than 350 µM; in test [4] (Homo sapiens, KB) it was more than 350 µM.
With `CC#C[C@@]1(O)[C@@H](CO)O[C@@H](n2ccc(=O)[nH]c2=O)[C@@H]1O`, the IC50 in test [1] (Mus musculus, L1210) turned out to be 354 µM; in test [4] (Homo sapiens, KB), 70.8 µM.
For the molecule `C=C[C@@]1(O)[C@@H](CO)O[C@@H](n2ccc(N)nc2=O)[C@@H]1O`, the IC50 in test [1] (Mus musculus, L1210) was 60.8 µM; in test [3], more than 30 µM; in test [4] (Homo sapiens, KB), 74.3 µM. For the same molecule, the Phosphorylating activity in test [2] came to 0 pmol/min/assay.
With `C#C[C@]1(O)[C@H](O)[C@@H](CO)O[C@H]1n1ccc(N)nc1=O`, the IC50 in test [1] (Mus musculus, L1210) was more than 350 µM; in test [4] (Homo sapiens, KB) it was more than 350 µM.
On to `CC[C@@]1(O)[C@@H](CO)O[C@@H](n2ccc(N)nc2=O)[C@@H]1O`, for which the IC50 in test [1] (Mus musculus, L1210) is 269 µM; in test [3], more than 30 µM; in test [4] (Homo sapiens, KB), 258 µM. The molecule also returned a Phosphorylating activity in test [2] of 0 pmol/min/assay.
Turning to `C#CC[C@@]1(O)[C@@H](CO)O[C@@H](n2ccc(N)nc2=O)[C@@H]1O`, the IC50 in test [1] (Mus musculus, L1210) was more than 350 µM; in test [4] (Homo sapiens, KB), more than 350 µM.
For `C#CC[C@]1(O)[C@@H](CO)O[C@@H](n2ccc(=O)[nH]c2=O)[C@@H]1O`, the IC50 is more than 350 µM in test [1] (Mus musculus, L1210) and more than 350 µM in test [4] (Homo sapiens, KB).
In the case of `Nc1ccn([C@@H]2O[C@H](CO)[C@](O)(C3CC3)[C@H]2O)c(=O)n1`, the half-inhibitory concentration (IC50) in test [1] (Mus musculus, L1210) was more than 350 µM; in test [4] (Homo sapiens, KB) it was more than 350 µM.
As for `C#C[C@@]1(O)[C@H](O)[C@@H](CO)O[C@H]1n1ccc(N)nc1=O` [2'-ETHYNYL-D-CYTIDINE], the IC50 was more than 350 µM in test [1] (Mus musculus, L1210) and more than 350 µM in test [4] (Homo sapiens, KB).
As to `Nc1ccn([C@@H]2O[C@H](CO)[C@@H](O)[C@H]2O)c(=O)n1` [CYTIDINE], the Phosphorylating activity in test [2] amounted to 812 pmol/min/assay.
`O=c1ccn([C@@H]2O[C@H](CO)[C@@H](O)[C@H]2O)c(=O)[nH]1` [URIDINE] registered a Phosphorylating activity in test [2] of 755 pmol/min/assay.
